{"source": "ChEMBL document CHEMBL4261600", "about": "(Eur J Med Chem, 2018)", "key": {"[1]": {"target": "Cyclin-dependent kinase 7 (Homo sapiens) (UniProt P50613)", "assay": "Inhibition of CDK7 in human HL60 cells assessed as decrease in RNA polymerase 2 phosphorylation at Ser 5 residues up to 3 uM after 2 hrs by immunoblotting analysis", "assay_type": "cell-based"}, "[2]": {"target": "Calcium/calmodulin-dependent protein kinase type II subunit alpha (Homo sapiens) (UniProt Q9UQM7)", "assay": "Binding affinity to wild-type human partial length CAMK2A (M1 to K328 residues) expressed in bacterial expression system assessed as remaining unbound target protein level at 1000 nM by Kinomescan method relative to control", "in_short": "(§1)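 Profiled in a KINOMEscan binding panel with the inhibitor at a single concentration of 1 μM. Binding to each kinase was read out as percent of control, relative to a DMSO control. Strong binders were defined as those with a percent control value below 1.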"}, "[3]": {"target": "Cyclin-dependent kinase 4/cyclin D1 (Homo sapiens) (UniProt P11802+P24385)", "assay": "Binding affinity to wild-type human full length CDK4/cyclinD1 (M1 to E303 residues) expressed in mammalian expression system assessed as remaining unbound target protein level at 1000 nM by Kinomescan method relative to control", "in_short": "(§2)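 KINOMEscan competitive binding profile at 1 μM inhibitor. Remaining target binding reported as percent of DMSO control.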"}, "[4]": {"target": "CDK4/Cyclin D3 (Homo sapiens) (UniProt P11802+P30281)", "assay": "Binding affinity to wild-type human full length CDK4/cyclinD3 (M1 to E303 residues) expressed in mammalian expression system assessed as remaining unbound target protein level at 1000 nM by Kinomescan method relative to control", "in_short": "as §2"}, "[5]": {"target": "Serine/threonine-protein kinase DCLK2 (Homo sapiens) (UniProt Q8N568)", "sequence (Q8N568 whole entry, the tested form may be a part)": "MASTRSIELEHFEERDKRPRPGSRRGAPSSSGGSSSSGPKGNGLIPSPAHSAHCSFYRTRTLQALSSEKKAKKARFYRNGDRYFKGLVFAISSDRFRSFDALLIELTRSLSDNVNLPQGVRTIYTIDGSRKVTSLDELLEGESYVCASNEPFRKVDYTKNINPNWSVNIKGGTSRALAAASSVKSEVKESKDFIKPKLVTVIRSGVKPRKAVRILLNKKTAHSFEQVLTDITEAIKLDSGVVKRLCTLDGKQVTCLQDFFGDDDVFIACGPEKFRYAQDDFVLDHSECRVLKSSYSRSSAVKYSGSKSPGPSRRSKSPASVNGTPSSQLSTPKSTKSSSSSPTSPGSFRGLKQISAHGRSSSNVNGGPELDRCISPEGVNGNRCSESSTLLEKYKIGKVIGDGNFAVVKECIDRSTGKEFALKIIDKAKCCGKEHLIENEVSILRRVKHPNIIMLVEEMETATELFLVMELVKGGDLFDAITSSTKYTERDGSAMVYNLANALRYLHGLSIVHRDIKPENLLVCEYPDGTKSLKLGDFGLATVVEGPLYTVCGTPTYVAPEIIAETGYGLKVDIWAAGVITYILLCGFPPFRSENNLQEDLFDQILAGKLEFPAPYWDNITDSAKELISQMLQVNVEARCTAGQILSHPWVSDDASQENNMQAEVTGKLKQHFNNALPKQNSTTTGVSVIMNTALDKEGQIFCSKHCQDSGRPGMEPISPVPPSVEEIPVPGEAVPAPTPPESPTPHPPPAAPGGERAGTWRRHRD", "assay": "Binding affinity to wild-type human partial length DCAMKL2 (K273 to V664 residues) expressed in bacterial expression system assessed as remaining unbound target protein level at 1000 nM by Kinomescan method relative to control"}, "[6]": {"target": "Serine/threonine-protein kinase 17A (Homo sapiens) (UniProt Q9UEE5)", "assay": "Binding affinity to wild-type human partial length DRAK1 (R32 to E363 residues) expressed in bacterial expression system assessed as remaining unbound target protein level at 1000 nM by Kinomescan method relative to control"}, "[7]": {"target": "Dual specificity tyrosine-phosphorylation-regulated kinase 2 (Homo sapiens) (UniProt Q92630)", "sequence (Q92630 whole entry, the tested form may be a part)": "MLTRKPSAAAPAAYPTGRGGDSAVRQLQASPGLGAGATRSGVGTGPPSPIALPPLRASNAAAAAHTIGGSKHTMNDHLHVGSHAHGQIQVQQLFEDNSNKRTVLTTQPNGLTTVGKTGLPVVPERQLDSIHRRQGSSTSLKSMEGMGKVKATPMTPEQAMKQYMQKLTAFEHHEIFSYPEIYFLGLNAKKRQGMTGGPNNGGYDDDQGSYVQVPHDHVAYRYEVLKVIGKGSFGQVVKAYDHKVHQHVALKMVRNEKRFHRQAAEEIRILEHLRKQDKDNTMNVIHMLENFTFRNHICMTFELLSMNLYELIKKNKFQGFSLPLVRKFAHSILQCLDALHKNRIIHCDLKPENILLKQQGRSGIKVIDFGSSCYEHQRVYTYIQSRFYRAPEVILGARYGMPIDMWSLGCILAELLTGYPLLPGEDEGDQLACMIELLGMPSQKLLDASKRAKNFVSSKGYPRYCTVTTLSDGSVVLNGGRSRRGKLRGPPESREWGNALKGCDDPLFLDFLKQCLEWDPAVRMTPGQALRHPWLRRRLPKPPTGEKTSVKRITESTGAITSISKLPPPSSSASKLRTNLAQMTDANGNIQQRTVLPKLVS", "assay": "Binding affinity to wild-type human full length DYRK2 (M1 to S528 residues) expressed in mammalian expression system assessed as remaining unbound target protein level at 1000 nM by Kinomescan method relative to control", "in_short": "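KINOMEscan competition binding profile across a panel of 468 kinases and mutants, with the inhibitor tested at a single concentration of 1 μM. Binding is reported as percent of control, meaning signal relative to a DMSO control.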"}, "[8]": {"target": "Mitogen-activated protein kinase 1 (Homo sapiens) (UniProt P28482)", "assay": "Binding affinity to wild-type human full length ERK2 (M1 to S360 residues) expressed in bacterial expression system assessed as remaining unbound target protein level at 1000 nM by Kinomescan method relative to control", "in_short": "(§3)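 Single-point competition binding screen across a panel of 468 kinases and mutants, with the inhibitor at 1 μM. Binding is read out as percent of a DMSO control, and targets below 1 percent control were classed as strong binders.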"}, "[9]": {"system": "Fibroblast growth factor receptor 3 (Homo sapiens), P22607 [G697C]", "assay": "Binding affinity to human partial length FGFR3 G697C mutant (R442 to S771 residues) expressed in bacterial expression system assessed as remaining unbound target protein level at 1000 nM by Kinomescan method relative to control", "in_short": "(§4)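 KINOMEscan competition-binding profiling across the panel of 468 kinases and mutants, with inhibitor tested at 1 μM. Binding is expressed as percent of control, with DMSO as the reference control.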"}, "[10]": {"system": "Receptor-type tyrosine-protein kinase FLT3 (Homo sapiens), P36888 [UNDEFINED MUTATION]", "assay": "Binding affinity to human partial length FLT3 ITD mutant expressed in bacterial expression system assessed as remaining unbound target protein level at 1000 nM by Kinomescan method relative to control", "in_short": "as §4"}, "[11]": {"target": "Inhibitor of nuclear factor kappa-B kinase subunit alpha (Homo sapiens) (UniProt O15111)", "sequence (O15111 whole entry, the tested form may be a part)": "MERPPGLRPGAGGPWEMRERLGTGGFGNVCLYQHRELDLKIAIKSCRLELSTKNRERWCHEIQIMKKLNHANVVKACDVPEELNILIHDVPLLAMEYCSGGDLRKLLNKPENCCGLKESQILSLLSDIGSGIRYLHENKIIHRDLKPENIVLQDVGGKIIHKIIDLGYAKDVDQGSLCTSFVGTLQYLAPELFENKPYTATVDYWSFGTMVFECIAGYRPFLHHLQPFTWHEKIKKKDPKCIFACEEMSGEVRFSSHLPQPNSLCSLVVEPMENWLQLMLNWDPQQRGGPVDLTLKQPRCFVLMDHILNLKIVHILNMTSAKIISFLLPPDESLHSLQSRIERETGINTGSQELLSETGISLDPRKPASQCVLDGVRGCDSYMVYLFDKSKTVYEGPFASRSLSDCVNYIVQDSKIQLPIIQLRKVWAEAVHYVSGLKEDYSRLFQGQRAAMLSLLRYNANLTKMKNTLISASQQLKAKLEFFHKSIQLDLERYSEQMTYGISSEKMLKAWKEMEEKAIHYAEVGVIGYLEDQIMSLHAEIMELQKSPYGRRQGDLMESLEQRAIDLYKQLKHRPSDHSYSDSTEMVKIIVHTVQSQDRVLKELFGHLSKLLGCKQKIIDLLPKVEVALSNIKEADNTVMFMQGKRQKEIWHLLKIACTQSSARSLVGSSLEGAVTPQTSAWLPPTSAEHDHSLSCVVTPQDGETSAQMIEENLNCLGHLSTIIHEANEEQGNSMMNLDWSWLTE", "assay": "Binding affinity to wild-type human full length IKK-alpha (M1 to E745 residues) expressed in mammalian expression system assessed as remaining unbound target protein level at 1000 nM by Kinomescan method relative to control", "in_short": "as §3"}, "[12]": {"target": "Mitogen-activated protein kinase kinase kinase 10 (Homo sapiens) (UniProt Q02779)", "sequence (Q02779 whole entry, looked up, the tested form may be a part)": "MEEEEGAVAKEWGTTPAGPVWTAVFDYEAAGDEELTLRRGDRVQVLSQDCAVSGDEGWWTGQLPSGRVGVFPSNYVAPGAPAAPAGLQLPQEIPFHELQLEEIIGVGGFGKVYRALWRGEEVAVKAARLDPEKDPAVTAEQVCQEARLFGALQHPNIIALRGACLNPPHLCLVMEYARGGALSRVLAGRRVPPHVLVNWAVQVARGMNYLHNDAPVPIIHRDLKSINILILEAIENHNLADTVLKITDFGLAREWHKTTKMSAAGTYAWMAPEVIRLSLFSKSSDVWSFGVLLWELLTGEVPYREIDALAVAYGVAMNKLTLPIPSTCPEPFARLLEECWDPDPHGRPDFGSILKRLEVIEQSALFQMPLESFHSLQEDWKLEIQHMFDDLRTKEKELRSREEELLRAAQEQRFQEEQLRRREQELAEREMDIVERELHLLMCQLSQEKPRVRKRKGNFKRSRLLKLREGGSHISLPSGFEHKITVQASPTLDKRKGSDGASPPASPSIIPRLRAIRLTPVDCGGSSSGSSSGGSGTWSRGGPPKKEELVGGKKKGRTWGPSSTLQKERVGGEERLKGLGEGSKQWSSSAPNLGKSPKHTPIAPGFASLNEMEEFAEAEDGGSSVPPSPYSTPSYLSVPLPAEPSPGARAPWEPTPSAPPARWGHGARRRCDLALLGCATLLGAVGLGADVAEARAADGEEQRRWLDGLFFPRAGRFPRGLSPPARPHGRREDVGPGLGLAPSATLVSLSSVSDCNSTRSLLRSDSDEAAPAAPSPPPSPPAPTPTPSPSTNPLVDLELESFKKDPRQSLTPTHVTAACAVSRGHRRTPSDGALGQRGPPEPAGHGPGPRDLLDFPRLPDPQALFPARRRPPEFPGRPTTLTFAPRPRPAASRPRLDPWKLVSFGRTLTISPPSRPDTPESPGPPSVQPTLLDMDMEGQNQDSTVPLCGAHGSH", "assay": "Binding affinity to wild-type human partial length MLK2 (V52 to W380 residues) expressed in bacterial expression system assessed as remaining unbound target protein level at 1000 nM by Kinomescan method relative to control", "in_short": "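KINOMEscan binding panel of 468 kinases/mutants. Inhibitor was tested at a single concentration of 1 μM. Binding is reported as percent of control, defined relative to a DMSO control.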"}, "[13]": {"target": "Mitogen-activated protein kinase kinase kinase 11 (Homo sapiens) (UniProt Q16584)", "sequence (Q16584 whole entry, looked up, the tested form may be a part)": "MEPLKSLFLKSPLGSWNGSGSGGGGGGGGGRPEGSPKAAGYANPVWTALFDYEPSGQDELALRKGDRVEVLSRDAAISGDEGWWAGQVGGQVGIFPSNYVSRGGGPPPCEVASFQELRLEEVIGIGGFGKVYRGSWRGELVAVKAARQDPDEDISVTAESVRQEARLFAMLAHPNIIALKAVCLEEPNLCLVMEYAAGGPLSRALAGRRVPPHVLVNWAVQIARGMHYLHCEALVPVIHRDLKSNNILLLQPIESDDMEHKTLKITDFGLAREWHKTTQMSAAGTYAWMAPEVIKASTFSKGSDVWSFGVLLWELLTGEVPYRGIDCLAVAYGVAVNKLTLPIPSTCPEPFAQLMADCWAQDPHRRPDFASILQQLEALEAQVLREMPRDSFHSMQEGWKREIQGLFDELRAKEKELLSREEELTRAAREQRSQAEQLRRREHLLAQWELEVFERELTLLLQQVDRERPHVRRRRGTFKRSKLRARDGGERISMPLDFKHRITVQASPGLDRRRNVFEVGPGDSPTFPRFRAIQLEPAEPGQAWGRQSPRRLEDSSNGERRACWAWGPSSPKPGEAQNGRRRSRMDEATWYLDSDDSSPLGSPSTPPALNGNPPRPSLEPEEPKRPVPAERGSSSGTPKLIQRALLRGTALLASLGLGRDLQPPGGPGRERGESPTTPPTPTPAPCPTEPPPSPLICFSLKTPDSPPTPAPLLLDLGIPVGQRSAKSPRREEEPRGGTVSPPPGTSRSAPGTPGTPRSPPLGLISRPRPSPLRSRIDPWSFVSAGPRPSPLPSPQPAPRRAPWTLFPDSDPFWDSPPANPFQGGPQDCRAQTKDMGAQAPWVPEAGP", "assay": "Binding affinity to wild-type human partial length MLK3 (I77 to W399 residues) expressed in bacterial expression system assessed as remaining unbound target protein level at 1000 nM by Kinomescan method relative to control"}, "[14]": {"target": "Mitogen-activated protein kinase 13 (Homo sapiens) (UniProt O15264)", "sequence (O15264 whole entry, the tested form may be a part)": "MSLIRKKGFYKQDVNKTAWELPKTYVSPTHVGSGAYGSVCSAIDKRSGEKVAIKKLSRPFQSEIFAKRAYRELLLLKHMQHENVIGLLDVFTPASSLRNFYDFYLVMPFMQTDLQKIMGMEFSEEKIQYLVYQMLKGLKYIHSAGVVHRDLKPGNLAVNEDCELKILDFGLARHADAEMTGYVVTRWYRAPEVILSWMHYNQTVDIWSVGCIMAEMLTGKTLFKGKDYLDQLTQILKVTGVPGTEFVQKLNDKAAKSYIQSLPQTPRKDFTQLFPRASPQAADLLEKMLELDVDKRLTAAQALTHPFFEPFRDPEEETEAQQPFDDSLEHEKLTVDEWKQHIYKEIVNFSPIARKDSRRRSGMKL", "assay": "Binding affinity to wild-type human full length p38-delta (M1 to L365 residues) expressed in bacterial expression system assessed as remaining unbound target protein level at 1000 nM by Kinomescan method relative to control", "in_short": "as §1"}, "[15]": {"target": "Serine/threonine-protein kinase PAK 6 (Homo sapiens) (UniProt Q9NQU5)", "assay": "Binding affinity to wild-type human partial length PAK6 (N298 to C681 residues) expressed in bacterial expression system assessed as remaining unbound target protein level at 1000 nM by Kinomescan method relative to control"}, "[16]": {"target": "Ribosomal protein S6 kinase alpha-2 (Homo sapiens) (UniProt Q15349)", "assay": "Binding affinity to wild-type human partial length N-terminal RSK3 kinase domain 1 (M1 to Q385 residues) expressed in bacterial expression system assessed as remaining unbound target protein level at 1000 nM by Kinomescan method relative to control"}, "[17]": {"target": "Proto-oncogene tyrosine-protein kinase Src (Homo sapiens) (UniProt P12931)", "sequence (P12931 2-536 limits assumed)": "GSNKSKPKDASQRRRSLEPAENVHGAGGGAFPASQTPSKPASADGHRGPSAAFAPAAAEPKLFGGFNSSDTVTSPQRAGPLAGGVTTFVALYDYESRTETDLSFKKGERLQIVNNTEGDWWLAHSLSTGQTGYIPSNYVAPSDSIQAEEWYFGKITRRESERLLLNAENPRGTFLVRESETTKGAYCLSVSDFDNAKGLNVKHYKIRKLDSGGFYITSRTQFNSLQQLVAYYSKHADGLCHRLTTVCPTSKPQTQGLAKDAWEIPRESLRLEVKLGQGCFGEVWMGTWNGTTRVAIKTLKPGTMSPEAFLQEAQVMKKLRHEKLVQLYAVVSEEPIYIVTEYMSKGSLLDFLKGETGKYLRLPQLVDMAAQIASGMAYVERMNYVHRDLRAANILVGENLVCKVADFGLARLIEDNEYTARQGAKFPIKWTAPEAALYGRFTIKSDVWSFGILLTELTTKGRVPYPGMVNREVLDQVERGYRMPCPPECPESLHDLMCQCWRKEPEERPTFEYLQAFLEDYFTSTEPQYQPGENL", "assay": "Binding affinity to wild-type human partial length SRC (L240 to L536 residues) expressed in bacterial expression system assessed as remaining unbound target protein level at 1000 nM by Kinomescan method relative to control"}, "[18]": {"target": "Serine/threonine-protein kinase TAO3 (Homo sapiens) (UniProt Q9H2K8)", "assay": "Binding affinity to wild-type human partial length TAOK3 (M1 to T316 residues) expressed in mammalian expression system assessed as remaining unbound target protein level at 1000 nM by Kinomescan method relative to control"}, "[19]": {"target": "Serine/threonine-protein kinase WNK4 (Homo sapiens) (UniProt Q96J92)", "assay": "Binding affinity to wild-type human partial length WNK4 (A31 to D461 residues) expressed in mammalian expression system assessed as remaining unbound target protein level at 1000 nM by Kinomescan method relative to control"}, "Homo sapiens": {"organism": "Homo sapiens", "assay": "Selectivity ratio of IC50 for recombinant GST-tagged human CDK3/cyclin E1 to IC50 for recombinant full length His-tagged human CDK9/CyclinT1"}}, "note": "Activity calls are given as the source filed them.", "data": [{"compound": "COCCN[C@H]1CC[C@H](Nc2cc(-c3csc(NCC4(C#N)CCOCC4)n3)c(Cl)cn2)CC1", "values": [{"measurement": "inhibition", "setting": "[1]", "value": "inactive"}, {"measurement": "Activity", "setting": "[2]", "value": 100, "unit": "%"}, {"measurement": "Activity", "setting": "[3]", "value": 69, "unit": "%"}, {"measurement": "Activity", "setting": "[4]", "value": 72, "unit": "%"}, {"measurement": "Activity", "setting": "[5]", "value": 96, "unit": "%"}, {"measurement": "Activity", "setting": "[6]", "value": 100, "unit": "%"}, {"measurement": "Activity", "setting": "[7]", "value": 5.2, "unit": "%"}, {"measurement": "Activity", "setting": "[8]", "value": 96, "unit": "%"}, {"measurement": "Activity", "setting": "[9]", "value": 60, "unit": "%"}, {"measurement": "Activity", "setting": "[10]", "value": 89, "unit": "%"}, {"measurement": "Activity", "setting": "[11]", "value": 89, "unit": "%"}, {"measurement": "Activity", "setting": "[12]", "value": 99, "unit": "%"}, {"measurement": "Activity", "setting": "[13]", "value": 85, "unit": "%"}, {"measurement": "Activity", "setting": "[14]", "value": 100, "unit": "%"}, {"measurement": "Activity", "setting": "[15]", "value": 92, "unit": "%"}, {"measurement": "Activity", "setting": "[16]", "value": 90, "unit": "%"}, {"measurement": "Activity", "setting": "[17]", "value": 89, "unit": "%"}, {"measurement": "Activity", "setting": "[18]", "value": 15, "unit": "%"}, {"measurement": "Activity", "setting": "[19]", "value": 100, "unit": "%"}, {"measurement": "Ratio IC50", "setting": "Homo sapiens", "value": "> 1000"}]}]}
